According to ChEMBL document CHEMBL3414425, “Synthesis and biological evaluation of new imidazo[2,1-b][1,3,4]thiadiazole-benzimidazole derivatives” (Eur J Med Chem, 2015):
Values after ≈ are worked out from the molar mass of the structure shown. Active and inactive are the calls of the source. The calls are words filed in the database; no cut-off is given here.

Key:
Pseudomonas aeruginosa [1] = experiment: Antibacterial activity against Pseudomonas aeruginosa at 1 mg/ml incubated for 18 hrs by well plate technique; assay type: functional; settings: for zone of inhibition at 1000 µg/mL: read-out: DIZ
Outline: (§1)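 Bacteria kept on nutrient agar at 37 °C, grown statically in nutrient broth (start ~10-100 cfu/mL) at 37 °C for 18-24 h. Suspensions diluted in saline and spread on nutrient agar, then wells cut with a cork borer. Compound in DMSO at 1 or 0.5 mg/mL added to wells, 37 °C, 18 h. Inhibition zone diameter measured minus DMSO value; triplicate; streptomycin standard.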

Aspergillus flavus [2] = experiment: Antifungal activity against Aspergillus flavus at 0.5 mg/ml incubated for 3 days; assay type: functional; settings: for zone of inhibition at 500 µg/mL: 72 h, read-out: IZ
Outline: (§2)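 Well plate method on potato dextrose agar. Fungal stock suspended in distilled water with Tween 80 and swabbed over plates. Samples in DMSO at 1 and 0.5 mg/mL added to wells, incubated 25 °C for 3 days, then scored for inhibition zones; fluconazole standard.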

Aspergillus flavus [3] = experiment: Antifungal activity against Aspergillus flavus at 1 mg/ml incubated for 3 days; assay type: functional; settings: for zone of inhibition at 1000 µg/mL: 72 h, read-out: IZ; outline: as §2
[4] = Cytotoxicity against African green monkey Vero cells assessed as growth inhibition at 62.5 ug/ml after 72 hrs by MTT assay; assay type: cell-based; settings: chlorocebus sabaeus, read-out: GI
Outline: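 Vero cells grown in MEM + 10% FBS at 37 °C, 5% CO2. Seeded ~10,000 cells/well, 24 h to a partial monolayer. Compounds in DMSO diluted in MEM + 2% FBS (1 mg/ml stock, two-fold dilutions) for 72 h. MTT 3 h, formazan dissolved in propanol, A540. % inhibition = 100 − (mean OD test/mean OD control × 100).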

Candida albicans [5] = experiment: Antifungal activity against Candida albicans at 1 mg/ml incubated for 3 days; assay type: functional; settings: for zone of inhibition at 1000 µg/mL: 72 h, read-out: IZ; outline: as §2
[6] = tested on: Chrysosporium keratinophilum; experiment: Antifungal activity against Chrysosporium keratinophilum at 1 mg/ml incubated for 3 days; assay type: functional; settings: for zone of inhibition at 1000 µg/mL: 72 h, read-out: IZ; outline: as §2
Salmonella typhi [7] = experiment: Antibacterial activity against Salmonella typhi at 0.5 mg/ml incubated for 18 hrs by well plate technique; assay type: functional, Salmonella enterica subsp. enterica serovar Typhi; settings: for zone of inhibition at 500 µg/mL: Salmonella enterica, read-out: DIZ; for diameter of the inhibition zone (DIZ): Salmonella enterica subsp. enterica serovar Typhi
Outline: (§3)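 Well diffusion on nutrient agar; strains kept on nutrient agar at 37 °C, grown statically in nutrient broth 18-24 h at 37 °C, diluted in saline, 0.1 ml spread per plate. Compounds in DMSO at 1 and 0.5 mg/mL added to cork-bored wells; 18 h at 37 °C. Inhibition zone diameter measured, DMSO value subtracted; triplicate; streptomycin reference.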

[8] = tested on: Chrysosporium keratinophilum; experiment: Antifungal activity against Chrysosporium keratinophilum at 0.5 mg/ml incubated for 3 days; assay type: functional; settings: for zone of inhibition at 500 µg/mL: 72 h, read-out: IZ; outline: as §2
Escherichia coli [9] = experiment: Antibacterial activity against Escherichia coli at 1 mg/ml incubated for 18 hrs by well plate technique; assay type: functional; settings: for zone of inhibition at 1000 µg/mL: read-out: DIZ; outline: as §1
[10] = Antioxidant activity assessed as DPPH radical scavenging activity incubated for 10 mins by UV-visible spectrometry; assay type: physicochemical
Outline: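 DPPH free-radical scavenging; absorbance read at 517 nm against a methanol blank. % scavenging = (A control − A sample)/A control × 100.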

[11] = tested on: Mycobacterium tuberculosis; experiment: Antitubercular activity against Mycobacterium tuberculosis H37Rv ATCC 27294/XDR-TB incubated for 28 days by agar dilution method; assay type: functional; settings: 672 h
Outline: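 Agar dilution: two-fold dilutions in Middlebrook 7H11 agar with OADC. Inoculum from fresh 7H11/OADC slants adjusted to 1 mg/mL wet weight in 0.05% Tween 80 saline, diluted 10^-2 (~10⁷ cfu/mL); 5 µL spotted per tube. Incubated 37 °C; MIC, lowest concentration fully inhibiting growth, read after 28 days, in triplicate.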

Candida albicans [12] = experiment: Antifungal activity against Candida albicans at 0.5 mg/ml incubated for 3 days; assay type: functional; settings: for zone of inhibition at 500 µg/mL: 72 h, read-out: IZ; outline: as §2
Escherichia coli [13] = experiment: Antibacterial activity against Escherichia coli at 0.5 mg/ml incubated for 18 hrs by well plate technique; assay type: functional; settings: for zone of inhibition at 500 µg/mL: read-out: DIZ; outline: as §1
Salmonella typhi [14] = experiment: Antibacterial activity against Salmonella typhi at 1 mg/ml incubated for 18 hrs by well plate technique; assay type: functional, Salmonella enterica subsp. enterica serovar Typhi; settings: for zone of inhibition at 1000 µg/mL: Salmonella enterica, read-out: DIZ; for diameter of the inhibition zone (DIZ): Salmonella enterica subsp. enterica serovar Typhi; outline: as §3
Pseudomonas aeruginosa [15] = experiment: Antibacterial activity against Pseudomonas aeruginosa at 0.5 mg/ml incubated for 18 hrs by well plate technique; assay type: functional; settings: for zone of inhibition at 500 µg/mL: read-out: DIZ; outline: as §1
Staphylococcus aureus [16] = experiment: Antibacterial activity against Staphylococcus aureus at 0.5 mg/ml incubated for 18 hrs by well plate technique; assay type: functional; settings: for zone of inhibition at 500 µg/mL: read-out: DIZ; outline: as §1
Staphylococcus aureus [17] = experiment: Antibacterial activity against Staphylococcus aureus at 1 mg/ml incubated for 18 hrs by well plate technique; assay type: functional; settings: for zone of inhibition at 1000 µg/mL: read-out: DIZ; outline: as §1

SMILES	zone of inhibition at 1000 µg/mL (Pseudomonas aeruginosa [1]) [mm]	zone of inhibition at 500 µg/mL (Aspergillus flavus [2]) [mm]	zone of inhibition at 1000 µg/mL (Aspergillus flavus [3]) [mm]	inhibition at 72 h, 62.5 ug/ml [4] [%]	zone of inhibition at 1000 µg/mL (Candida albicans [5]) [mm]	zone of inhibition at 1000 µg/mL [6] [mm]	zone of inhibition at 500 µg/mL (Salmonella typhi [7]) [mm]	zone of inhibition at 500 µg/mL [8] [mm]	zone of inhibition at 1000 µg/mL (Escherichia coli [9]) [mm]	inhibition (INH) [10] [%]	MIC [11] [µg/mL]	zone of inhibition at 500 µg/mL (Candida albicans [12]) [mm]	zone of inhibition at 500 µg/mL (Escherichia coli [13]) [mm]	zone of inhibition at 1000 µg/mL (Salmonella typhi [14]) [mm]	zone of inhibition at 500 µg/mL (Pseudomonas aeruginosa [15]) [mm]	zone of inhibition at 500 µg/mL (Staphylococcus aureus [16]) [mm]	zone of inhibition at 1000 µg/mL (Staphylococcus aureus [17]) [mm]	inhibition zone (IZ) (Aspergillus flavus [2])	inhibition zone (IZ) (Aspergillus flavus [3])	inhibition zone (IZ) (Candida albicans [5])	also measured
Cc1ccc(-c2nc3sc(-c4ccc(Cl)cc4)nn3c2-c2nc3ccccc3[nH]2)cc1	4	3	5	12.2	4	5	3	2	5	45.7	3.12 (≈ 7.07 µM)	2	3	5	1	1	4	–	–	–	–
COc1ccc(-c2nc3sc(C)nn3c2-c2nc3ccccc3[nH]2)cc1	–	–	–	7.1	–	–	–	–	–	21.4	6.25 (≈ 17.3 µM)	–	–	–	–	–	–	inactive	inactive	inactive	diameter of the inhibition zone (DIZ) (Pseudomonas aeruginosa [1]): inactive; inhibition zone (IZ) [6]: inactive; diameter of the inhibition zone (DIZ) (Salmonella typhi [7]): inactive; inhibition zone (IZ) [8]: inactive; diameter of the inhibition zone (DIZ) (Escherichia coli [9]): inactive; inhibition zone (IZ) (Candida albicans [12]): inactive; diameter of the inhibition zone (DIZ) (Escherichia coli [13]): inactive; diameter of the inhibition zone (DIZ) (Salmonella typhi [14]): inactive; diameter of the inhibition zone (DIZ) (Pseudomonas aeruginosa [15]): inactive; diameter of the inhibition zone (DIZ) (Staphylococcus aureus [16]): inactive; diameter of the inhibition zone (DIZ) (Staphylococcus aureus [17]): inactive
Cc1nn2c(-c3nc4cc(Cl)ccc4[nH]3)c(-c3ccc(Cl)cc3)nc2s1	4	1	3	7.12	4	5	2	3	4	78.8	3.12 (≈ 7.81 µM)	2	2	4	1	2	3	–	–	–	–
Cc1ccc(-c2nn3c(-c4nc5cc(Cl)ccc5[nH]4)c(-c4ccc(Cl)cc4)nc3s2)cc1	3	2	5	7.4	6	3	–	1	4	65.7	3.12 (≈ 6.56 µM)	4	2	–	2	3	5	–	–	–	diameter of the inhibition zone (DIZ) (Salmonella typhi [7]): inactive; diameter of the inhibition zone (DIZ) (Salmonella typhi [14]): inactive
COc1ccc(-c2nc3sc(-c4ccc(C)cc4)nn3c2-c2nc3cc(Cl)ccc3[nH]2)cc1	7	2	3	8.31	3	4	1	2	4	31.3	3.12 (≈ 6.62 µM)	2	2	3	3	3	6	–	–	–	–
Cc1nn2c(-c3nc4ccccc4[nH]3)c(-c3ccc(F)cc3)nc2s1	3	2	3	10.6	2	4	1	3	4	19.9	6.25 (≈ 17.9 µM)	1	3	2	2	1	2	–	–	–	–
Cc1ccc(-c2nn3c(-c4nc5ccccc5[nH]4)c(-c4ccc(Cl)cc4)nc3s2)cc1	6	–	–	13.3	–	–	2	–	4	18.8	3.12 (≈ 7.07 µM)	–	2	4	3	2	3	inactive	inactive	inactive	inhibition zone (IZ) [6]: inactive; inhibition zone (IZ) [8]: inactive; inhibition zone (IZ) (Candida albicans [12]): inactive
Cc1ccc(-c2nn3c(-c4nc5cc([N+](=O)[O-])ccc5[nH]4)c(-c4ccc(F)cc4)nc3s2)cc1	3	2	5	10.5	5	4	1	2	4	22.3	6.25 (≈ 13.3 µM)	2	2	4	2	2	4	–	–	–	–
Cc1ccc(-c2nc3sc(C)nn3c2-c2nc3ccccc3[nH]2)cc1	3	–	–	5.03	–	–	–	–	5	28.6	3.12 (≈ 9.05 µM)	–	2	6	2	3	5	inactive	inactive	inactive	inhibition zone (IZ) [6]: inactive; diameter of the inhibition zone (DIZ) (Salmonella typhi [7]): inactive; inhibition zone (IZ) [8]: inactive; inhibition zone (IZ) (Candida albicans [12]): inactive
